Results collected from several papers.
Lines come from different studies, so protocols differ.
BRAF V600E: Serine/threonine-protein kinase B-raf (BRAF, Homo sapiens, UniProt P15056, V600E)
ADORA3: Adenosine receptor A3 (ADORA3, Homo sapiens, UniProt P0DMS8)
DRD2: D(2) dopamine receptor (DRD2, Homo sapiens, UniProt P14416)
Blk: Tyrosine-protein kinase Blk (Blk, Mus musculus, UniProt P16277)
PARP16: Protein mono-ADP-ribosyltransferase PARP16 (PARP16, Homo sapiens, UniProt Q8N5Y8)
NPY1R: Neuropeptide Y receptor type 1 (NPY1R, Homo sapiens, UniProt P25929)

With `Cc1ccc(N=Nc2sc(NN=C(CS(=O)(=O)c3ccccc3)c3ccc(C)cc3)nc2C)cc1` the inhibition was 48% (BRAF V600E; enzyme activity, inhibitor, ATP luminescence; 0.1 µM).
The inhibition of `Cn1cnc(Br)c1C1=CN(c2ncnc3[nH]cnc23)CCS1` is reported as 18.7% (Serine/threonine-protein kinase Nek5 (NEK5, Homo sapiens, UniProt Q6P3R8); enzyme activity, inhibitor, radiometric; 50 nM).
`Cc1ccc(C(CS(=O)(=O)c2ccccc2)=NNC(N)=S)cc1` has an inhibition of 46% (BRAF V600E; enzyme activity, inhibitor, ATP luminescence; 0.1 µM).
`CCC(C)N1CCCn2c1nc1c2c(=O)n(C)c(=O)n1C` (stereo not shown) gave an inhibition of 14% (ADORA3; ligand displacement, radioligand; 10 µM, cell membranes).
`NS(=O)(=O)c1ccc(CCNCc2cccc3ccccc23)cc1` has an inhibition of 42.2% (DRD2; enzyme activity, inhibitor; 10 µM).
The inhibition of `CNCc1ccc(-c2cc(-c3nc(-c4ccc(S(=O)(=O)C(C)C)cc4)cnc3N)on2)cc1` is reported as 36% (Blk; enzyme activity, inhibitor; 2 µM).
With `O=C1NCCCc2c(O)cccc21` the inhibition was 0% (PARP16; enzyme activity, inhibitor; 10 µM).
The inhibition of `CCCCCC(C)N1CCCn2c1nc1c2c(=O)n(C)c(=O)n1C` (stereo not shown) is reported as 32% (ADORA3; ligand displacement, radioligand; 10 µM, cell membranes).
The inhibition of `O=C(c1ccc(Cl)cc1)N(Cc1ccccc1)C1CCCCC1` is reported as -13.6% (NPY1R; cell-free assay; 10 µM).
With `O=C1CCCc2c(O)cccc2N1` the inhibition was 0% (PARP16; enzyme activity, inhibitor; 10 µM).
For `NC(=S)NN=C(CS(=O)(=O)c1ccccc1)c1ccc(F)cc1`, the inhibition was 34% (BRAF V600E; enzyme activity, inhibitor, ATP luminescence; 10 nM).
`CC(=O)N[C@H]1CSSC[C@@H](C(=O)N[C@@H](Cc2c[nH]c3ccccc23)C(N)=O)NC(=O)[C@@H](Cc2ccccc2)NC(=O)[C@H](CCCNC(=N)N)NC1=O` has an inhibition of 45% (Melanocortin receptor 3 (MC3R, Homo sapiens, UniProt P41968); ligand displacement, radioligand; 10 µM, 40 min).
`CNC(=O)c1cc(Oc2ccc(NC(=O)Nc3ccc(Cl)c(C(F)(F)F)c3)cc2)ccn1` has an inhibition of 51% (Blk; enzyme activity, inhibitor; 10 µM).
The inhibition of `CCOCCNC(=O)NC12CC3CC(CC(C3)C1)C2` is reported as 8.7% (ephB (Mycobacterium tuberculosis, UniProt I6YC03); enzyme activity, inhibitor; 10 nM).
`CC(C)N1CCCn2c1nc1c2c(=O)n(C)c(=O)n1C` gave an inhibition of 8% (ADORA3; ligand displacement, radioligand; 10 µM, cell membranes).
The inhibition of `C=CCn1c(SCC(=O)NC2=NN(c3ccccc3)C(=O)C2)nnc1-c1cccs1` is reported as -12.8% (DRD2; enzyme activity, inhibitor; 10 µM).
For `CCN(Cc1ccccc1C(F)(F)F)C(=O)C1CCN(S(=O)(=O)c2ccc3[nH]ncc3c2)CC1`, the inhibition was 14% (ADORA3; ligand displacement, radioligand; 10 µM).
For `Cc1ccc(Nc2nccc(N(C)c3ccc4c(C)n(C)nc4c3)n2)cc1S(N)(=O)=O`, the inhibition was 63% (Dual specificity mitogen-activated protein kinase kinase 4 (Map2k4, Mus musculus, UniProt P47809); enzyme activity, inhibitor; 10 µM).
`COc1ccccc1N1CCN(CC(O)Cn2cnc3c2c(=O)n(C)c(=O)n3C)CC1` (stereo not shown) gave an inhibition of 2.6% (DRD2; enzyme activity, inhibitor; 10 µM).
With `CCN(CC)CCNC(=O)c1c(C)[nH]c(/C=C2\C(=O)Nc3ccc(F)cc32)c1C` the inhibition was 83% (Blk; enzyme activity, inhibitor; 10 µM).
For `COc1ccc(-c2ccc(CNCC(O)c3ccccc3)o2)cc1Cl` (stereo not shown), the inhibition was 46% (DRD2; enzyme activity, inhibitor; 10 µM).
For `COc1ccc2c(c1)C(=O)N(CCCN1CCN(c3ccccc3OC)CC1)C2`, the inhibition was 85% (DRD2; ligand displacement, radioligand; 10 µM).
With `CCC(=O)c1ccc(OCC(O)CN2CCN(S(=O)(=O)N3CCCCC3)CC2)cc1` (stereo not shown) the inhibition was 6.8% (DRD2; enzyme activity, inhibitor; 10 µM).
The inhibition of `Cc1ccc(C(CS(=O)(=O)c2ccccc2)=NNC2=NC(=O)C(=NNc3ccccc3)S2)cc1` is reported as 32% (BRAF V600E; enzyme activity, inhibitor, ATP luminescence; 10 nM).
The inhibition of `COc1cc2c3c(c1OC)-c1cc4c(cc1CC3N(C)CC2)OCO4` (racemic) is reported as 62% (5-hydroxytryptamine receptor 1E (HTR1E, Homo sapiens, UniProt P28566); ligand displacement, radioligand; 10 µM).
`Oc1cccc(Nc2nc(-c3ccc(F)cc3F)cs2)c1` gave an inhibition of -16.2% (NPY1R; cell-free assay; 10 µM).
With `Cc1ccc(CNC(=O)[C@H](CCc2ccccc2)NC(=O)[C@H](CCc2ccccc2)NC(=O)[C@H](CCc2ccccc2)NC(=O)c2cnc(C)cn2)cc1` the inhibition was -8% (Neutrophil elastase (ELANE, Homo sapiens, UniProt P08246); enzyme activity, inhibitor; 100 µM).
For `COCCOc1ccc(N2CCN(CCn3ncc4c3nc(N)n3nc(-c5ccco5)nc43)CC2)cc1`, the inhibition was 35% (ADORA3; ligand displacement, radioligand; 10 µM, cell membranes).
For `O=C1N=C(N2CCCCN2)S/C1=C\c1ccc(F)cc1O`, the inhibition was 27% (ADORA3; ligand displacement, radioligand; 10 µM).
For `O=C(c1ccc(F)cc1)N(Cc1ccccc1)C1CCCCC1`, the inhibition was 4% (ADORA3; cell-free assay; 10 µM).
`Cc1ccc(C(CS(=O)(=O)c2ccccc2)=NN=C2N=C(c3ccc(Br)cc3)CS2)cc1` gave an inhibition of 61% (BRAF V600E; enzyme activity, inhibitor, ATP luminescence; 0.1 µM).
With `Nc1ncnc2[nH]cnc12` the inhibition was 13% (ADORA3; ligand displacement, radioligand; 30 µM, cell membranes).
With `CS(=O)(=O)Nc1cccc(-c2csc(NC(=O)CSc3nc4nccnc4c(=O)n3CCc3ccccc3)n2)c1` the inhibition was 0% (Phosphatidylinositol 4-kinase type 2-alpha (PI4K2A, Homo sapiens, UniProt Q9BTU6); enzyme activity, inhibitor; 10 µM).
The inhibition of `COc1cc(NC(C)=O)c(Cl)cc1C(=O)Nc1nccs1` is reported as 6% (NPY1R; cell-free assay; 10 µM).
`CC(C)CN1CCCn2c1nc1c2c(=O)n(C)c(=O)n1C` gave an inhibition of 18% (ADORA3; ligand displacement, radioligand; 10 µM, cell membranes).
With `O=C(Nc1ccc(S(=O)(=O)N2CCC(Cl)CC2)cc1)c1ccc([N+](=O)[O-])o1` the inhibition was 6% (ADORA3; ligand displacement, radioligand; 10 µM).
`CN(C)C(=O)N[C@H]1CC[C@H](CCN2CCN(c3cccc(Cl)c3Cl)CC2)CC1` gave an inhibition of 101% (DRD2; cell-free assay; 10 µM).
The inhibition of `CN(C)C1CCN(CC#Cc2nn(C3CCCC3)c3nc(NCc4ccccc4)ncc23)C1` (stereo not shown) is reported as 8% (Mitogen-activated protein kinase 8 (MAPK8, Homo sapiens, UniProt P45983); enzyme activity, inhibitor, FRET; 10 µM).
`CN1CCCn2c1nc1c2c(=O)n(C)c(=O)n1C` has an inhibition of 3% (ADORA3; ligand displacement, radioligand; 10 µM, cell membranes).
For `Cc1ccc(C(C)C)c(OCC(O)CN2CCN(c3ccccc3F)CC2)c1` (stereo not shown), the inhibition was 32.3% (DRD2; enzyme activity, inhibitor; 10 µM).
`Cc1ccc(C(CS(=O)(=O)c2ccccc2)=NNC2=NC(=O)C(=NNc3ccc([N+](=O)[O-])cc3)S2)cc1` gave an inhibition of 89% (BRAF V600E; enzyme activity, inhibitor, ATP luminescence; 10 µM).
The inhibition of `CC(=O)Nc1ccc(N2C(=O)CC(NCCc3ccccc3)C2=O)cc1` (stereo not shown) is reported as 37.8% (DRD2; enzyme activity, inhibitor; 10 µM).
`Cc1ccc(C(CS(=O)(=O)c2ccccc2)=NNc2nc(-c3ccc(OCCCCOc4ccc(-c5csc(NN=C(CS(=O)(=O)c6ccccc6)c6ccc(C)cc6)n5)cc4)cc3)cs2)cc1` gave an inhibition of 57% (BRAF V600E; enzyme activity, inhibitor, ATP luminescence; 0.1 µM).
With `CCCC(C)N1CCCn2c1nc1c2c(=O)n(C)c(=O)n1C` (stereo not shown) the inhibition was 17% (ADORA3; ligand displacement, radioligand; 10 µM, cell membranes).
`COc1ccc(-c2csc(NN=C(CS(=O)(=O)c3ccccc3)c3ccc(F)cc3)n2)cc1` has an inhibition of 89% (BRAF V600E; enzyme activity, inhibitor, ATP luminescence; 10 µM).
The inhibition of `CCCN1CCCn2c1nc1c2c(=O)n(C)c(=O)n1C` is reported as 10% (ADORA3; ligand displacement, radioligand; 10 µM, cell membranes).
